Laboratory results reported in ChEMBL document CHEMBL1125265, “FTIR spectral study of intramolecular hydrogen bonding in thromboxane A2 receptor antagonist S-145 and related compounds. 3. Conformation and activity of S-145 analogues” (J Med Chem, 1991).

What was measured:
Format in all cases: functional
Oryctolagus cuniculus [1] = organism: Oryctolagus cuniculus; assay: In vitro inhibitory concentration measured against U-46,619 (1 uM) induced aggregation of washed platelets (WP) in rabbit; N-Negative
Rattus norvegicus [2] = organism: Rattus norvegicus; assay: In vitro inhibitory concentration measured against collagen ([…]) induced aggregation of washed platelets (WP) in rat
Outline: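 Rat washed platelets; aggregation triggered with collagen at 4 µg/mL; inhibitory concentration reported as IC50, following a procedure from earlier work.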

Rattus norvegicus [3] = organism: Rattus norvegicus; assay: In vitro inhibitory concentration measured against U-46,619 (30 nM) induced contraction for rat aorta
Oryctolagus cuniculus [4] = organism: Oryctolagus cuniculus; assay: In vitro inhibitory concentration measured against U-46,619 (1 uM) induced aggregation of washed platelets (WP) in rabbit

Row | Structure (SMILES) | IC50 (Oryctolagus cuniculus [1]) | IC50 (Rattus norvegicus [2]) | IC50 (Rattus norvegicus [3]) | IC50 (Oryctolagus cuniculus [4])
1 | CCCCCCC(O)CCCCCCCCCCC(=O)O (configuration not stated) | Negative |  |  | 
2 | O=C(O)CCCCCNS(=O)(=O)c1ccccc1 | Negative | > 14500 nM | > 140000 nM | 
3 | O=C(O)CCCCCCCCCCNS(=O)(=O)c1ccccc1 |  | 4350 nM | 4600 nM | 10000 nM
4 | O=C(O)CCCCCCCCNS(=O)(=O)c1ccccc1 |  | 410 nM | 1600 nM | 400 nM
5 | O=C(O)CCCCCCCCCCCO | Negative |  |  | 
6 | O=C(O)CCCCCCNS(=O)(=O)c1ccccc1 |  | 11600 nM | 55300 nM | > 10000 nM
7 | O=C(O)CCCCNS(=O)(=O)c1ccccc1 | Negative | > 14500 nM | > 140000 nM | 
8 | O=C(O)CCC/C=C\C[C@@H]1C(NS(=O)(=O)c2ccccc2)C2CC[C@@H]1C2 (some centres not stated) |  | 2.9 nM | 1.4 nM | 6 nM
9 | O=C(O)CCCNS(=O)(=O)c1ccccc1 | Negative | > 14500 nM | > 140000 nM | 
10 | O=C(O)CCCCCCCCCCCNS(=O)(=O)c1ccccc1 |  | 3480 nM | 6400 nM | > 10000 nM
11 | O=C(O)CCC/C=C\CCCNS(=O)(=O)c1ccccc1 |  | 41 nM |  | 48 nM
12 | O=C(O)CCCCCCCNS(=O)(=O)c1ccccc1 |  | 290 nM | 2800 nM | 700 nM
13 | O=C(O)COc1ccc(CCNS(=O)(=O)c2ccccc2)cc1 [SULOTROBAN] |  |  |  | 300 nM
